Source: ChEMBL document CHEMBL4219080, “Discovery of novel 4-aryl-thieno[1,4]diazepin-2-one derivatives targeting multiple protein kinases as anticancer agents” (Bioorg Med Chem, 2018)
Calls of active or inactive are those of the source. The calls are words filed in the database; no cut-off is given here.

Key:
[1] = Antiproliferative activity against human A375P cells after 24 hrs by MTT assay; type: functional
Summary of the method: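 A375P cells grown in DMEM with 10% FBS and 1% penicillin/streptomycin at 37 °C, 5% CO₂. Harvested with trypsin-EDTA, seeded at 5×10³ cells/well and incubated 24 h before dosing with a 12-point, 3-fold serial dilution. Viability by MTT reduction, absorbance at 590 nm. IC50 derived by curve fitting.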

U-937 = assay: Antiproliferative activity against human U937 cells after 24 hrs by MTT assay; type: functional; conditions: U-937, 24 h
Summary of the method: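 U937 cells kept in RPMI 1640 with 10% FBS, 1% penicillin/streptomycin and 25 mM HEPES (37 °C, 5% CO₂). Seeded at 5×10³ cells/well and held 24 h before exposure to 12 concentrations in 3-fold serial dilution. MTT reduction read at 570 nm. IC50 obtained by curve fitting.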

[2] = target: T1, Macrophage colony-stimulating factor 1 receptor (Homo sapiens, UniProt P07333); assay: Inhibition of human FMS using myelin basic protein as substrate after 40 mins in presence of [gamma-33P]-ATP by liquid scintillation counting method
T1 sequence (P07333 whole entry): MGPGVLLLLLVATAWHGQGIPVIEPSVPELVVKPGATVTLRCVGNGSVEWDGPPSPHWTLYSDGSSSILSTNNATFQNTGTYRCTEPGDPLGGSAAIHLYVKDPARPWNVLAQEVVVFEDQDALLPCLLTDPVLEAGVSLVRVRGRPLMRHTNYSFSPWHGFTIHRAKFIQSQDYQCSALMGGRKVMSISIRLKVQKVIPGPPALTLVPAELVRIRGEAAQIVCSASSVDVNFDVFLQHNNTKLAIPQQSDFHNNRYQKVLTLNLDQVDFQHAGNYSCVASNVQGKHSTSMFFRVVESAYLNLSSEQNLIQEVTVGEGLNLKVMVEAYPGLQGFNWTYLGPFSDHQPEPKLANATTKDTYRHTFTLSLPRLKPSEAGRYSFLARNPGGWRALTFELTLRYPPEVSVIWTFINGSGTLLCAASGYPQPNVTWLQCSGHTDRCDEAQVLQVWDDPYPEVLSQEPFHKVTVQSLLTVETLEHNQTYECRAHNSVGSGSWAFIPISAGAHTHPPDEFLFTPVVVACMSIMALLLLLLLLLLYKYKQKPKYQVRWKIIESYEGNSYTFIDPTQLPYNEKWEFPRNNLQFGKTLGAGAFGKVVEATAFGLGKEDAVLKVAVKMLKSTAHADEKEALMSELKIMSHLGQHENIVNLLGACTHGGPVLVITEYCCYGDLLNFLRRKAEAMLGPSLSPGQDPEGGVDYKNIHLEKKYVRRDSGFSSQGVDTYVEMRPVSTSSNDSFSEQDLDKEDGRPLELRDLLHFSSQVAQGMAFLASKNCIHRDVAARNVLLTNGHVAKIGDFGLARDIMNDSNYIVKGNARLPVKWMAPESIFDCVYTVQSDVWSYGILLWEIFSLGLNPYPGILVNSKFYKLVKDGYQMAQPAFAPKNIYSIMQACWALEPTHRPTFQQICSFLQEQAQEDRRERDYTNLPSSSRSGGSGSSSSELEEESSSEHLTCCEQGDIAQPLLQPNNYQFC
Summary of the method: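 Radiometric filter-binding assay with human FMS (5–10 mU) in 25 mM Tris pH 7.5, 0.02 mM EGTA, 0.66 mg/mL myelin basic protein and 10 mM magnesium acetate, with [γ-33P]ATP (approx. 500 cpm/pmol). Started with Mg-ATP mix and run 40 min at room temperature. Stopped with 3% phosphoric acid, spotted on P30 filtermat, washed in 75 mM phosphoric acid then methanol, scintillation counted.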

[3] = target: Vascular endothelial growth factor receptor 3 (Homo sapiens) (UniProt P35916); assay: Inhibition of human FLT4 using poly[Glu:Tyr] (4:1) as substrate at 10 uM after 40 mins in presence of [gamma-33P]-ATP by liquid scintillation counting method
Chain of Vascular endothelial growth factor receptor 3 (Homo sapiens) (P35916 whole entry): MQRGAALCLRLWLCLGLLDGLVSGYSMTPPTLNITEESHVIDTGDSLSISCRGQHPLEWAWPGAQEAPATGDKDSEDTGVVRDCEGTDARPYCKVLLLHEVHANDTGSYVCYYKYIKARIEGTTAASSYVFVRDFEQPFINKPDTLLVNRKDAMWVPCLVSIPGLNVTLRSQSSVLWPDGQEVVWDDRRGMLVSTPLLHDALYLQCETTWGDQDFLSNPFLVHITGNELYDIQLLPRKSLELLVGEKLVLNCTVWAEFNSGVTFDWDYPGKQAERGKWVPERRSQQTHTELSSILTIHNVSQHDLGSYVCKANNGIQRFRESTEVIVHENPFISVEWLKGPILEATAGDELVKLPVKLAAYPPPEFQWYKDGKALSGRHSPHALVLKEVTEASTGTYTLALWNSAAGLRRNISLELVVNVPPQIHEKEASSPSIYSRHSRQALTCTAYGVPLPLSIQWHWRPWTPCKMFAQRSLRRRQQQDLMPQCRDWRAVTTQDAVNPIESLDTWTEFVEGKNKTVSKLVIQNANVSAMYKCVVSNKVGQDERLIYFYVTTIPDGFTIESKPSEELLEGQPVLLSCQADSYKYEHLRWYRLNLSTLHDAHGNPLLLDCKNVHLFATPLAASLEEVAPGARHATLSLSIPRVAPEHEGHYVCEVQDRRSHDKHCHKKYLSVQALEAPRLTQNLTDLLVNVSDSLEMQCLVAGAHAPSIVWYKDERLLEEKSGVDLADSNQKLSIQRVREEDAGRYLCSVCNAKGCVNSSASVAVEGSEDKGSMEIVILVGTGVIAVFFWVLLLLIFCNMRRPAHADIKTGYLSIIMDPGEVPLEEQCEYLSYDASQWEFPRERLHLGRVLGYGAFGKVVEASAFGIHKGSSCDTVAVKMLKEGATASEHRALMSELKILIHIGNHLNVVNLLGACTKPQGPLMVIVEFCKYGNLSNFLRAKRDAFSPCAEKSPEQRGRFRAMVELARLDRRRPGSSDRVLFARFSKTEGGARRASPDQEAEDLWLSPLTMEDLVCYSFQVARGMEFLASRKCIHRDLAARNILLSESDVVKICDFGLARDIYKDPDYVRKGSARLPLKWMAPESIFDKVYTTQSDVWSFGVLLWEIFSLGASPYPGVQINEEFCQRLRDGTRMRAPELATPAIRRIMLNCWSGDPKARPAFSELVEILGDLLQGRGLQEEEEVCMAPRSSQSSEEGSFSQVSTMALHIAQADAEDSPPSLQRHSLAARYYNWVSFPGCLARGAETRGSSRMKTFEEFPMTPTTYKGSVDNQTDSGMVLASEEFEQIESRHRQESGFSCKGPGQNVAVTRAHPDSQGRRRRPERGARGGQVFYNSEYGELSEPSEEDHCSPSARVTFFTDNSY

[4] = target: T2, Receptor-type tyrosine-protein kinase FLT3 (Homo sapiens, UniProt P36888); assay: Inhibition of FLT3 (unknown origin) after 40 mins in presence of [gamma-33P]-ATP by liquid scintillation counting method
T2 sequence (P36888 whole entry): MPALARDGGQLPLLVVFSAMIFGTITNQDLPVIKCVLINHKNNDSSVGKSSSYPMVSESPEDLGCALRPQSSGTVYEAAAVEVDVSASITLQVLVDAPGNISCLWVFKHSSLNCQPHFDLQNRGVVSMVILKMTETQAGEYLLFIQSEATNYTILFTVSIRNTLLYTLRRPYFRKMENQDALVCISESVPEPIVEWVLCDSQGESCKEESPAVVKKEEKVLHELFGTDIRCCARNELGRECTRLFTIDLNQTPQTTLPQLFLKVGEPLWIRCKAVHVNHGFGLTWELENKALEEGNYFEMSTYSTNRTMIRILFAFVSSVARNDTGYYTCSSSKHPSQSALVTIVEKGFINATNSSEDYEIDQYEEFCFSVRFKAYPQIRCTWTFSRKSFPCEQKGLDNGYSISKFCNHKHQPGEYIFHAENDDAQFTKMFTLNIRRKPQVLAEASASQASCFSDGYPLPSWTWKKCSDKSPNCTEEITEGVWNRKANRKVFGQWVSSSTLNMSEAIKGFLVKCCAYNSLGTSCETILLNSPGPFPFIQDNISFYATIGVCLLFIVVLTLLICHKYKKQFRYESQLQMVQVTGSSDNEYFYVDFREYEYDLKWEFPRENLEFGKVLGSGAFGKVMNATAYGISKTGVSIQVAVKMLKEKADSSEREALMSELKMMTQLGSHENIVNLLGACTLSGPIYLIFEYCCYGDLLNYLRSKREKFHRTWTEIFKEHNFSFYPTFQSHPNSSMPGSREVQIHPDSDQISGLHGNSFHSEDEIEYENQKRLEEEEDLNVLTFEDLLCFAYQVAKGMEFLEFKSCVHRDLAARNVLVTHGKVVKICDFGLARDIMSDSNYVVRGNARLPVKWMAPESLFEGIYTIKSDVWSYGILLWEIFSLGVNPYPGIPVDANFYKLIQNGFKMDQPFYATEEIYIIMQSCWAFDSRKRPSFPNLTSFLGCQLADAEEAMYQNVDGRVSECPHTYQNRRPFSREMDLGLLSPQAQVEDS

[5] = target: Receptor-type tyrosine-protein kinase FLT3 (Homo sapiens) (UniProt P36888); assay: Inhibition of human FLT3 using EAIYAAPFAKKK peptide as substrate at 10 uM after 40 mins in presence of [gamma-33P]-ATP by liquid scintillation counting method
[6] = target: T1, Macrophage colony-stimulating factor 1 receptor; assay: Inhibition of human FMS using myelin basic protein as substrate at 10 uM after 40 mins in presence of [gamma-33P]-ATP by liquid scintillation counting method
[7] = target: T3, Platelet-derived growth factor receptor beta (Homo sapiens, UniProt P09619); assay: Inhibition of PDGFRb (unknown origin) after 40 mins in presence of [gamma-33P]-ATP by liquid scintillation counting method
T3 sequence (P09619 whole entry): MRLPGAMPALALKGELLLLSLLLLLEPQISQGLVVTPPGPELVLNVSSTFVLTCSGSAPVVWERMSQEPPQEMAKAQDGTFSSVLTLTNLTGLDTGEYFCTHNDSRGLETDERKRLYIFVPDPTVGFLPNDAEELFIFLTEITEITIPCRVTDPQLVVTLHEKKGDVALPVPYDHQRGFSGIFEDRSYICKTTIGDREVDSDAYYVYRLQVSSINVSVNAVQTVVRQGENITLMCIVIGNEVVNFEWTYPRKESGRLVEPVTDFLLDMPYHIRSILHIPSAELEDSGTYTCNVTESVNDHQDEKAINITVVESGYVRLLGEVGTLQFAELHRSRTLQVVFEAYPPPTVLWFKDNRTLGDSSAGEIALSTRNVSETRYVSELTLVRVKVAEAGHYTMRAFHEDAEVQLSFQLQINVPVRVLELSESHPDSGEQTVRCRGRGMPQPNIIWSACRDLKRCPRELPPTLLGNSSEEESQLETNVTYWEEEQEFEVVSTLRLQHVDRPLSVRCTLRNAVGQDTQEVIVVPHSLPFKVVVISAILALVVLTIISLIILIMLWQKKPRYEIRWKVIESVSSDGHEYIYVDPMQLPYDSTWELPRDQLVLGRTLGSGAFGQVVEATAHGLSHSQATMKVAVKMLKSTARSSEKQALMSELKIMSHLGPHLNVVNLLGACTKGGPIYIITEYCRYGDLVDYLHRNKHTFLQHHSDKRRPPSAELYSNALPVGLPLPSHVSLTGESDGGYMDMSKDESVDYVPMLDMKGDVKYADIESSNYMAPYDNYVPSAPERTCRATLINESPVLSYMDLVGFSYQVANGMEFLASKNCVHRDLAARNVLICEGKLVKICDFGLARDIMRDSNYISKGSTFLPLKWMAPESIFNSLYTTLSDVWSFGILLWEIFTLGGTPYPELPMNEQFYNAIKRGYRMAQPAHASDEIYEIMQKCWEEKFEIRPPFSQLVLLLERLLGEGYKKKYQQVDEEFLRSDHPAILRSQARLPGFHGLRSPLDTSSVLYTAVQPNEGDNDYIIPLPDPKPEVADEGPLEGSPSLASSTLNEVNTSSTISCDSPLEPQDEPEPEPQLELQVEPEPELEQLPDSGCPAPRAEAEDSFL

[8] = target: T4, Proto-oncogene tyrosine-protein kinase receptor Ret (Homo sapiens, UniProt P07949); assay: Inhibition of human RET using KKKVSRSGLYRSPSMPENLNRPR as substrate at 10 uM after 40 mins in presence of [gamma-33P]-ATP by liquid scintillation counting method
T4 sequence (P07949 whole entry): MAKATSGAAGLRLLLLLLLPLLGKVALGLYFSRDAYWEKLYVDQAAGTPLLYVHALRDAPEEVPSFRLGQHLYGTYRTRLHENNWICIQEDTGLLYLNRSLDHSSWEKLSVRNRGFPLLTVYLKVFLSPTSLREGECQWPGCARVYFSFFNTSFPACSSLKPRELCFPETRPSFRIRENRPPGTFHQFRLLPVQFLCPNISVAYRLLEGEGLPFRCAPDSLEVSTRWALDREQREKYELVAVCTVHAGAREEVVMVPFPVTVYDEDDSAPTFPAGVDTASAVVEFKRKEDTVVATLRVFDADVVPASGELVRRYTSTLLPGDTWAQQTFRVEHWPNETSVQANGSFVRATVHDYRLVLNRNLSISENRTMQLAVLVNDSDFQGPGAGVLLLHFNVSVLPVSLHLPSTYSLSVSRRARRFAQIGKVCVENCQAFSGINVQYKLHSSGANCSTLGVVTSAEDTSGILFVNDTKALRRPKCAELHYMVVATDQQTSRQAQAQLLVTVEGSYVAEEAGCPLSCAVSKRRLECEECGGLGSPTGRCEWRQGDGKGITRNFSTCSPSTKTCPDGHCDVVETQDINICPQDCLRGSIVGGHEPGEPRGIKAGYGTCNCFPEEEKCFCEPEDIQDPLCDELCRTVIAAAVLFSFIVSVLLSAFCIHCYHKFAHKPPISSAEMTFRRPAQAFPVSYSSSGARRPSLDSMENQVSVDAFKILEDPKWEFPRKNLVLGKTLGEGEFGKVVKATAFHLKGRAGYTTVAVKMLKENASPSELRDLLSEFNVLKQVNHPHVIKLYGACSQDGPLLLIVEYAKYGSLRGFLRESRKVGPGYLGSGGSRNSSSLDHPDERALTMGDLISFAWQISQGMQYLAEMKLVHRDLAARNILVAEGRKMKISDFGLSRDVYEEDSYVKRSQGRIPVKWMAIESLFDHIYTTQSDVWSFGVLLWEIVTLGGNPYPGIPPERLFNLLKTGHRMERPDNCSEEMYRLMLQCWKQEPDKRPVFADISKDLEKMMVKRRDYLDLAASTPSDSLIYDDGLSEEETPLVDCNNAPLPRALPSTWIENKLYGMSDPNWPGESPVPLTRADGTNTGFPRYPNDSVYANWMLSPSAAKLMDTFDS

[9] = target: T4, Proto-oncogene tyrosine-protein kinase receptor Ret; assay: Inhibition of RET (unknown origin) after 40 mins in presence of [gamma-33P]-ATP by liquid scintillation counting method
[10] = target: T3, Platelet-derived growth factor receptor beta; assay: Inhibition of human PDGFRb using poly[Glu:Tyr] (4:1) as substrate at 10 uM after 40 mins in presence of [gamma-33P]-ATP by liquid scintillation counting method

Structure (SMILES)	GI50 (U-937) [µM]	GI50 [1] [µM]	further results
CC(=O)N1CCC(C(=O)Nc2ccc(C3=Nc4cscc4NC(=O)C3)cc2)CC1		> 30	
O=C1CC(c2ccc(NC(=O)Nc3ccc(Cl)c(C(F)(F)F)c3)cc2)=Nc2cscc2N1	4.08	1.7	
O=C(Cc1ccc(-c2ccccc2)cc1)Nc1ccc(C2=Nc3cscc3NC(=O)C2)cc1		8.7	
O=C1CC(c2ccc(NC(=O)Nc3ccc(Cl)c(Cl)c3)cc2)=Nc2cscc2N1		2.06	
CCN1CCN(Cc2ccc(NC(=O)Nc3cccc(C4=Nc5cscc5NC(=O)C4)c3)cc2C(F)(F)F)CC1	2.75	1.82	
O=C1CC(c2ccc(NC(=O)c3cnn(-c4ccccc4)c3C(F)(F)F)cc2)=Nc2cscc2N1		6.85	
Cc1c(C)c2c(c(C)c1O)CC[C@](C)(C(=O)Nc1cccc(C3=Nc4cscc4NC(=O)C3)c1)O2		> 30	
O=C1CC(c2cccc(NC(=O)c3ccc(Cl)c(C(F)(F)F)c3)c2)=Nc2cscc2N1		4.99	
CN1CCN(c2cc(C(=O)Nc3cccc(C4=Nc5cscc5NC(=O)C4)c3)cc(C(F)(F)F)c2)CC1		3.04	
O=C1CC(c2cccc(NC(=O)c3cnc4ccccc4c3)c2)=Nc2cscc2N1		6.87	
O=C1CC(c2ccc(NC(=O)c3ccc(Cl)c(C(F)(F)F)c3)cc2)=Nc2cscc2N1		7.85	
O=C1CC(c2cccc(NC(=O)c3cc(N4CCOCC4)cc(C(F)(F)F)c3)c2)=Nc2cscc2N1		1.98	
O=C1CC(c2ccc(NC(=O)c3cc(N4CCOCC4)cc(C(F)(F)F)c3)cc2)=Nc2cscc2N1		3.45	
CCN1CCN(Cc2ccc(NC(=O)Nc3ccc(C4=Nc5cscc5NC(=O)C4)cc3)cc2C(F)(F)F)CC1		0.32	IC50 [2]: 0.00373 µM; inhibition [3]: Active; IC50 [4]: 0.0279 µM; inhibition [5]: Active; inhibition [6]: Active; IC50 [7]: 0.0634 µM; inhibition [8]: Active; IC50 [9]: 0.0716 µM; inhibition [10]: Active

Continued, in another order:

GI50 (U-937) [µM]	Structure (SMILES)	GI50 [1] [µM]	further results
4.55	O=C1CC(c2cccc(NC(=O)Nc3ccc(Cl)cc3)c2)=Nc2cscc2N1	5.04	
3.2	O=C1CC(c2cccc(NC(=O)Nc3ccc(Cl)c(Cl)c3)c2)=Nc2cscc2N1	11	
1.03	O=C1CC(c2cccc(NC(=O)c3ccccc3-c3ccccc3)c2)=Nc2cscc2N1	3.25	
0.964	O=C1CC(c2ccc(NC(=O)Nc3ccc(Cl)cc3)cc2)=Nc2cscc2N1	3.12	
> 30	CN1CCN(c2cc(C(=O)Nc3ccc(C4=Nc5cscc5NC(=O)C4)cc3)cc(C(F)(F)F)c2)CC1	> 30	
2.34	CNC(=O)c1cc(Oc2ccc(NC(=O)Nc3ccc(Cl)c(C(F)(F)F)c3)cc2)ccn1 [SORAFENIB]	3.4	
14.3	O=C1CC(c2cccc(NC(=O)Nc3ccc(Cl)c(C(F)(F)F)c3)c2)=Nc2cscc2N1	8.25	
3.77	O=C1CC(c2ccc(NC(=O)c3ccccc3-c3ccccc3)cc2)=Nc2cscc2N1	> 30	
> 30	O=C(Cc1c[nH]c2ccccc12)Nc1cccc(C2=Nc3cscc3NC(=O)C2)c1	> 30	
9.64	O=C1CC(c2cccc(NC(=O)c3cnn(-c4ccccc4)c3C(F)(F)F)c2)=Nc2cscc2N1		
> 30	O=C(Cc1c[nH]c2ccccc12)Nc1ccc(C2=Nc3cscc3NC(=O)C2)cc1	> 30	
